Activity calls are given as the source filed them. The rule behind the calls is not given here.
Assays:
HeLa [1] = experiment: Cytotoxicity against human HeLa cells assessed as cell survival after 24 hrs by trypan blue exclusion assay; type: functional, cell-based
Method in brief: (§1)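 Cells exposed 24 h to increasing concentrations (DMSO vehicle, 0.1% of medium; controls got DMSO) at 37 °C, 5% CO2. Viability by trypan blue exclusion, triplicate samples, at least 10 fields counted each; survival as % of viable cells vs control. IC50 read from dose–response curve as concentration giving 50% survival.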

HT-29 [2] = experiment: Cytotoxicity against human HT-29 cells assessed as cell survival after 24 hrs by trypan blue exclusion assay; type: functional, cell-based; conditions: HT-29, 24 h; method in brief: as §1
[3] = Cytotoxicity against human SH-SY5Y cells assessed as cell survival after 24 hrs by trypan blue exclusion assay; type: functional, cell-based; method in brief: as §1
HeLa [4] = experiment: Induction of apoptosis in human HeLa cells assessed as nuclear condensation at 2 uM after 24 hrs by DAPI staining assay; type: functional, cell-based
Method in brief: (§2)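 HeLa treated 24 h with 2 µM, then stained with DAPI and scored for chromatin condensation and nuclear fragmentation/condensation.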

SAOS-2 [5] = experiment: Cytotoxicity against human p53-deficient Saos2 cells assessed as cell survival after 48 hrs by trypan blue exclusion assay; type: functional, cell-based; conditions: SAOS-2, 48 h
Method in brief: (§3)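 Cells exposed 48 h to increasing concentrations in DMSO (0.1% of medium) at 37 °C, 5% CO2. Trypan blue exclusion counts, at least 10 fields per sample, survival as % of viable control cells. IC50 interpolated from dose–response curve; means ± S.E.M. of three to four replicates.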

U2OS [6] = experiment: Cytotoxicity against human U2OS cells assessed as cell survival after 48 hrs by trypan blue exclusion assay; type: functional, cell-based; method in brief: as §3
HeLa [7] = experiment: Cytotoxicity against human HeLa cells assessed as decrease in cell survival at 2 uM after 24 hrs by trypan blue exclusion assay relative to control; type: functional; conditions: read-out: Survival
Method in brief: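 HeLa cells grown in EMEM with 10% FBS, 1% glutamine, 1% nonessential amino acids, 1 mM pyruvate and antibiotics at 37 °C in 5% CO2. Compound added from DMSO stock (DMSO 0.1% of volume; controls got DMSO only) and exposed 24 h. Viability read by trypan blue exclusion in triplicate samples, at least 10 fields counted. Survival given as % viable cells versus control.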

HeLa [8] = experiment: Induction of autophagy in human HeLa cells assessed as appearance of vacuoles in cytoplasm containing mitochondrion at 2 uM after 24 hrs by transmission electron microscopic analysis; type: functional, cell-based
Method in brief: (§4)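 HeLa seeded on glass slides at 1.3 × 10^6 cells/well for 24 h, treated 24 h with 2 µM, fixed in 2.5% glutaraldehyde in 0.1 M phosphate buffer 2 h at 4 °C, post-fixed in 1% OsO4 1 h at 4 °C, examined by transmission electron microscopy for cytoplasmic vacuoles.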

HeLa [9] = experiment: Induction of autophagy in human HeLa cells assessed as appearance of acidic vesicular organelles at 2 uM after 3 hrs by acridine orange staining-based immunofluorescence microscopic analysis; type: functional, cell-based
Method in brief: (§5)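 HeLa treated 3 h with DMSO or 2 µM, with or without 2 h pretreatment with 5 mM NAC; stained with acridine orange and imaged by fluorescence microscopy for cells with orange–red acidic vesicular organelles. Two independent experiments.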

HL-60 [10] = experiment: Cytotoxicity against human HL60 cells assessed as cell survival after 24 hrs by trypan blue exclusion assay; type: functional, cell-based; conditions: HL-60, 24 h; method in brief: as §1
HeLa [11] = experiment: Induction of apoptosis in human HeLa cells assessed as nuclear fragmentation at 2 uM after 24 hrs by DAPI staining assay; type: functional, cell-based; method in brief: as §2
HeLa [12] = experiment: Cytotoxicity against human HeLa cells assessed as decrease in cell survival at 2 uM after 24 hrs at pH 6.4 by trypan blue exclusion assay; type: functional, cell-based
Method in brief: (§6)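 HeLa given 2 µM for 24 h with uptake-modifying conditions: 0.5 mM spermine plus 1 mM aminoguanidine (inhibits serum amine oxidases); 0.1 mM DFMO with 48 h pretreatment; or medium adjusted to pH 6.4 with HCl instead of 7.2. Survival by trypan blue exclusion vs control; triplicate means ± S.E.M.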

HeLa [13] = experiment: Cytotoxicity against human HeLa cells transfected with Atg5 siRNA assessed as decrease in cell survival at 2 uM after 24 hrs by trypan blue exclusion assay; type: functional, cell-based
Method in brief: (§7)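 HeLa at 50% confluence transfected 24 h with 100 nM (final) Atg5 or control siRNA, then after a further 24 h incubated 24 h ± 2 µM compound. Cell death by trypan blue; acidic vesicle accumulation by acridine orange staining. Atg5 knockdown checked by blot. Triplicate means ± S.E.M.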

HeLa [14] = experiment: Cytotoxicity against human HeLa cells assessed as decrease in cell survival at 2 uM after 24 hrs by trypan blue exclusion assay in presence of Z-VADfmk; type: functional, cell-based
Method in brief: (§8)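 HeLa pretreated 2 h with Z-VADfmk (50 µM) or necrostatin-1 (20 µM), then exposed to compound for 24 h. Viability by trypan blue exclusion, survival as % of viable control cells; means ± S.E.M. of three determinations.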

[15] = Cytotoxicity against human C-28/I2 cells assessed as cell survival after 24 hrs by trypan blue exclusion assay; type: cell-based; conditions: C28/I2, 24 h; method in brief: as §1
HeLa [16] = experiment: Cytotoxicity against human HeLa cells assessed as decrease in cell survival at 2 uM after 24 hrs by trypan blue exclusion assay in presence of spermine; type: functional, cell-based; method in brief: as §6
HeLa [17] = experiment: Cytotoxicity against human HeLa cells assessed as decrease in cell survival at 2 uM after 24 hrs by trypan blue exclusion assay in presence of necrostatin-1; type: functional, cell-based; method in brief: as §8
HeLa [18] = experiment: Induction of apoptosis in human HeLa cells assessed as chromatin condensation at 2 uM after 24 hrs by DAPI staining assay; type: functional, cell-based; method in brief: as §2
HeLa [19] = experiment: Induction of autophagy in human HeLa cells assessed as conversion of LC3-1 protein to LC3-2 protein at 2 uM after 3 hrs by Western blot analysis in presence of N-acetylcysteine; type: functional, cell-based
Method in brief: (§9)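 HeLa treated 3 h with 2 µM in presence or absence of 5 mM NAC; 50 µg protein analysed by Western blot with monoclonal antibody recognising LC3-I (18 kDa) and LC3-II (16 kDa).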

HeLa [20] = experiment: Cytotoxicity against human HeLa cells assessed as decrease in cell survival up to 3 mM after 24 hrs by trypan blue exclusion assay in presence of N-acetylcysteine; type: functional, cell-based
Method in brief: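 HeLa exposed 24 h to the indicated concentrations with or without 5 mM N-acetylcysteine. Survival by trypan blue exclusion relative to control; triplicate means ± S.E.M.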

U2OS [21] = experiment: Cytotoxicity against human U2OS cells assessed as cell survival after 24 hrs by trypan blue exclusion assay; type: functional, cell-based; method in brief: as §1
HeLa [22] = experiment: Induction of autophagy in human HeLa cells transfected with Atg5 siRNA assessed as acidic vesicles accumulation at 2 uM after 24 hrs by acridine orange staining-based immunofluorescence microscopic analysis relative to cell transfected with control siRNA; type: functional; method in brief: as §7
HT-29 [23] = experiment: Cytotoxicity against human HT-29 cells assessed as cell survival after 48 hrs by trypan blue exclusion assay; type: functional, cell-based; conditions: HT-29, 48 h; method in brief: as §3
[24] = Cytotoxicity against human SH-SY5Y cells assessed as cell survival after 48 hrs by trypan blue exclusion assay; type: functional, cell-based; method in brief: as §3
HeLa [25] = experiment: Induction of autophagy in human HeLa cells assessed as conversion of LC3-1 protein to LC3-2 protein at 2 uM after 3 hrs by Western blot analysis in presence of bafilomycin A; type: functional, cell-based
LoVo [26] = experiment: Cytotoxicity against human LoVo cells assessed as cell survival after 48 hrs by trypan blue exclusion assay; type: functional, cell-based; method in brief: as §3
HeLa [27] = experiment: Cytotoxicity against human HeLa cells assessed as decrease in cell survival at 2 uM after 24 hrs by trypan blue exclusion assay in presence of DFMO; type: functional, cell-based; method in brief: as §6
HL-60 [28] = experiment: Cytotoxicity against human HL60 cells assessed as cell survival after 48 hrs by trypan blue exclusion assay; type: functional, cell-based; conditions: HL-60, 48 h; method in brief: as §3
SAOS-2 [29] = experiment: Cytotoxicity against human p53-deficient Saos2 cells assessed as cell survival after 24 hrs by trypan blue exclusion assay; type: functional, cell-based; conditions: SAOS-2, 24 h; method in brief: as §1
LoVo [30] = experiment: Cytotoxicity against human LoVo cells assessed as cell survival after 24 hrs by trypan blue exclusion assay; type: functional, cell-based; method in brief: as §1
HeLa [31] = experiment: Disruption of mitochondrial membrane potential in human HeLa cells at 2 uM after 4 hrs by DiOC6/propidium iodide staining-based flow cytometric analysis; type: functional
Method in brief: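 After treatment, HeLa (1 × 10^6 cells/mL) stained with 4 nM DiOC6 for 40 min at 37 °C in the dark, counterstained with 5 µg/mL propidium iodide to exclude dead cells. Flow cytometry with logarithmic amplification, argon laser; mean green fluorescence channel recorded.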

HeLa [32] = experiment: Induction of intracellular peroxide formation in human HeLa cells at 2 uM after 3 hrs by DCFDA staining-based flow cytometric analysis; type: functional, cell-based
Method in brief: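 HeLa treated 3 h with 2 µM, then loaded with 5 µM DCFDA for 30 min at 37 °C. DCF fluorescence measured by flow cytometry with logarithmic amplification; mean fluorescence channel vs DMSO control.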

HeLa [33] = experiment: Induction of autophagy in human HeLa cells assessed as appearance of vacuoles in cytoplasm containing organic materials at 2 uM after 24 hrs by transmission electron microscopic analysis; type: functional, cell-based; method in brief: as §4
Thymocyte = experiment: Cytotoxicity against rat thymocytes assessed as cell survival after 24 hrs by trypan blue exclusion assay; type: cell-based; method in brief: as §1
HeLa [34] = experiment: Cytotoxicity against human HeLa cells assessed as cell survival after 48 hrs by trypan blue exclusion assay; type: functional, cell-based; method in brief: as §3
HeLa [35] = experiment: Induction of apoptosis in human HeLa cells assessed as increase in caspase 3/7 activity at 2 uM after 24 hrs by DEVD-based fluorometric analysis; type: functional, cell-based
Method in brief: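 HeLa treated 24 h with 25 µM DENSPM (positive control) or the indicated concentrations of compound; DEVDase (caspase 3/7) activity measured. Means ± S.E.M. of three replicates vs control.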

HeLa [36] = experiment: Induction of autophagy in human HeLa cells assessed as appearance of acidic vesicular organelles at 2 uM after 3 hrs by acridine orange staining-based immunofluorescence microscopic analysis in presence of N-acetylcysteine; type: functional, cell-based; method in brief: as §5
HeLa [37] = experiment: Induction of autophagy in human HeLa cells assessed as conversion of LC3-1 protein to LC3-2 protein at 2 uM after 3 hrs by Western blot analysis; type: functional, cell-based; method in brief: as §9
HeLa [38] = experiment: Induction of autophagy in human HeLa cells assessed as conversion of LC3-1 protein to LC3-2 protein at 8 mM after 24 hrs by Western blot analysis; type: functional, cell-based
Method in brief: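 HeLa incubated 24 h with DENSPM (25 µM) or spermidine (8 mM); LC3-I/LC3-II processing by Western blot of 50 µg protein with monoclonal anti-LC3 antibody.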

HeLa [39] = experiment: Induction of autophagy in human HeLa cells assessed as acidic vesicles accumulation at 20 uM after 3 hrs by acridine orange staining-based immunofluorescence microscopic analysis; type: functional, cell-based
Method in brief: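 HeLa incubated 3 h with 20 µM compound; acidic vesicle accumulation scored after acridine orange staining. Triplicate means ± S.E.M.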

c1ccc(C(CNCCCCCCNCCCCCCCCCCCCNCCCCCCNCC(c2ccccc2)c2ccccc2)c2ccccc2)cc1
IC50 (HeLa [1]): 1600 nM | IC50 (HT-29 [2]): 2400 nM | IC50 [3]: 2800 nM | Activity (HeLa [4]): inactive | IC50 (SAOS-2 [5]): 300 nM | IC50 (U2OS [6]): 400 nM | viability at 2 µM (HeLa [7]): 50% | Activity (HeLa [8]): Active | Activity (HeLa [9]): Active | IC50 (HL-60 [10]): 1900 nM | Activity (HeLa [11]): inactive | Activity (HeLa [12]): inactive | Activity (HeLa [13]): Active | Activity (HeLa [14]): Active | IC50 [15]: 4300 nM | Activity (HeLa [16]): Active | Activity (HeLa [17]): Active | Activity (HeLa [18]): inactive | Activity (HeLa [19]): inactive | Activity (HeLa [20]): inactive | IC50 (U2OS [21]): 1100 nM | Activity (HeLa [22]): inactive | IC50 (HT-29 [23]): 1100 nM | IC50 [24]: 900 nM | Activity (HeLa [25]): Active | IC50 (LoVo [26]): 800 nM | Activity (HeLa [27]): Active | IC50 (HL-60 [28]): 700 nM | IC50 (SAOS-2 [29]): 900 nM | IC50 (LoVo [30]): 2000 nM | Activity (HeLa [31]): >50% | Activity (HeLa [32]): Active | Activity (HeLa [33]): Active | IC50 (Thymocyte): 6800 nM | IC50 (HeLa [34]): 600 nM | Activity (HeLa [35]): inactive | Activity (HeLa [36]): inactive | Activity (HeLa [37]): Active

NCCCCNCCCN
Activity (HeLa [38]): Active

COc1ccccc1CNCCCCCCNCCCCCCCCCCCCNCCCCCCNCc1ccccc1OC
IC50 (HeLa [1]): 21000 nM | Activity (HeLa [39]): Active | IC50 [15]: 77000 nM | IC50 (Thymocyte): > 100000 nM
